The values that follow come from ChEMBL document CHEMBL1140685, “Synthesis and antitrichinellosis activity of some bis(benzimidazol-2-yl)amines” (2007).

What all share (type): functional
The subject of test [1] is Trichinella spiralis. As to the kind of experiment: Antitrichinellosis activity against Trichinella spiralis larvae at 50 ug/ml after 24 hrs by Campbell's method. Summed up: (§1)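 Encapsulated T. spiralis larvae were held at 150 per 1 ml physiological solution with compound dissolved in DMSO–water. Incubation was at 37 °C in a humid thermostatted chamber. Larval vitality was scored by stereomicroscope at 24 and 48 h after treatment.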

Test [2] relates to Trichinella spiralis. In words: Antitrichinellosis activity against Trichinella spiralis larvae at 100 ug/ml after 24 hrs by Campbell's method. Summed up:
as §1

For test [3], the system named is Trichinella spiralis. In words: Antitrichinellosis activity against Trichinella spiralis larvae at 200 ug/ml after 24 hrs by Campbell's method. In a few lines: as §1
For test [4], the system named is Trichinella spiralis. As to the kind of experiment: Antitrichinellosis activity against Trichinella spiralis larvae at 50 ug/ml after 48 hrs by Campbell's method. Summed up:
as §1

Test [5] relates to Trichinella spiralis. As to the kind of experiment: Antitrichinellosis activity against Trichinella spiralis larvae at 100 ug/ml after 48 hrs by Campbell's method. Summed up: as §1
Test [6] relates to Trichinella spiralis. In words: Antitrichinellosis activity against Trichinella spiralis larvae at 200 ug/ml after 48 hrs by Campbell's method. Summed up: as §1
The test system of test [7] is Trichinella spiralis. As to the kind of experiment: Antitrichinellosis activity against Trichinella spiralis intestinal phase larvae in mouse at 50 mg/kg, po after 3 days. In a few lines: (§2)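 White immature mice each infected with 150 Trichinella larvae, five mice per group. Oral dosing by thin metallic probe into the oesophagus as DMSO solution, once daily for 3 days starting on day 3 after infection. Controls were untreated mice and mice given albendazole at 100 mg/kg. Read-out was microscopic examination of small-intestine contents after autopsy for larvae.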

The test system of test [8] is Trichinella spiralis. In words: Antitrichinellosis activity against Trichinella spiralis intestinal phase larvae in mouse at 100 mg/kg, po after 3 days. Summed up: as §2

On to `Cn1c(Nc2nc3ccccc3[nH]2)nc2ccccc21`, for which the Efficacy in the test on Trichinella spiralis [1] worked out at 9.1%; with Trichinella spiralis [2], 13.5%; in the test on Trichinella spiralis [3] it was 30.2%; in the test on Trichinella spiralis [4], 17.2%; in the test on Trichinella spiralis [5] it was 28.3%; in the test with Trichinella spiralis [6] it was 58.3%.

In the case of `CCn1c(Nc2nc3ccccc3[nH]2)nc2ccccc21`, the Efficacy in the test with Trichinella spiralis [1] turned out to be 15.7%; in the test on Trichinella spiralis [2], 20%; in the test on Trichinella spiralis [3], 38.2%; with Trichinella spiralis [4], 25.3%; with Trichinella spiralis [5], 38.6%; in the test with Trichinella spiralis [6], 65%.

On to `CCCn1c(Nc2nc3ccccc3[nH]2)nc2ccccc21`, for which the Efficacy in the test on Trichinella spiralis [1] was determined as 12%; with Trichinella spiralis [2], 17.6%; in the test on Trichinella spiralis [3], 67.7%; in the test with Trichinella spiralis [4] it was 20%; in the test with Trichinella spiralis [5], 34.5%; in the test on Trichinella spiralis [6] it was 78%.

On to `CCn1c(Nc2nc3ccccc3n2C)nc2ccccc21`, for which the Efficacy in the test on Trichinella spiralis [1] stood at 35.3%; with Trichinella spiralis [2], 65.7%; with Trichinella spiralis [3], 76.3%; in the test with Trichinella spiralis [4] it was 65.3%; with Trichinella spiralis [5], 73%; in the test with Trichinella spiralis [6], 84%.

In the case of `CCn1c(Nc2nc3ccccc3n2CC)nc2ccccc21`, the Efficacy with Trichinella spiralis [1] was found to be 45.8%; in the test with Trichinella spiralis [2] it was 92%; with Trichinella spiralis [3] it was 94%; in the test with Trichinella spiralis [7], 100%; with Trichinella spiralis [8], 100%; with Trichinella spiralis [4], 66.3%. The Efficacy in the test with Trichinella spiralis [5] is reported as 97.5%; in the test on Trichinella spiralis [6], 98%.

For the compound `CCCn1c(Nc2nc3ccccc3n2CC)nc2ccccc21`, the Efficacy is given as 42% in the test with Trichinella spiralis [1]; 84% in the test on Trichinella spiralis [2]; 96% in the test on Trichinella spiralis [3]; 100% in the test on Trichinella spiralis [7]; 100% in the test with Trichinella spiralis [8]; 46% in the test with Trichinella spiralis [4]. Moreover, the Efficacy turned out to be 92.1% with Trichinella spiralis [5] and 100% in the test with Trichinella spiralis [6].

Turning to `Cn1c(Nc2nc3ccccc3n2C)nc2ccccc21`, the Efficacy in the test with Trichinella spiralis [1] is 8.8%; in the test with Trichinella spiralis [2], 17.3%; with Trichinella spiralis [3], 45.7%; in the test on Trichinella spiralis [4], 14%; in the test with Trichinella spiralis [5], 18.3%; in the test on Trichinella spiralis [6], 67.9%.

Consider `CCCn1c(Nc2nc3ccccc3n2C)nc2ccccc21`, for which the Efficacy is 33.3% with Trichinella spiralis [1]; 73.8% in the test with Trichinella spiralis [2]; 80% in the test on Trichinella spiralis [3]; 43.4% in the test on Trichinella spiralis [4]; 80% in the test with Trichinella spiralis [5]; 88.4% with Trichinella spiralis [6].

Turning to `CCCn1c(Nc2nc3ccccc3n2CCC)nc2ccccc21`, the Efficacy in the test with Trichinella spiralis [1] amounted to 45.9%; with Trichinella spiralis [2], 81.2%; in the test with Trichinella spiralis [3] it was 100%; in the test with Trichinella spiralis [7] it was 100%; in the test on Trichinella spiralis [8], 100%; in the test on Trichinella spiralis [4] it was 58.6%. The Efficacy in the test with Trichinella spiralis [5] worked out at 95.3%; with Trichinella spiralis [6], 100%.

On to `CCCSc1ccc2[nH]c(NC(=O)OC)nc2c1` [ALBENDAZOLE], for which the Efficacy turned out to be 10.6% with Trichinella spiralis [1]; 10.7% in the test with Trichinella spiralis [2]; 13.3% in the test with Trichinella spiralis [3]; 100% in the test on Trichinella spiralis [8]; 14.8% with Trichinella spiralis [4]; 15.1% in the test with Trichinella spiralis [5]. In the test on Trichinella spiralis [6], this compound returned an Efficacy of 17.4%.
